According to ChEMBL document CHEMBL2016538, “Synthesis and evaluation of C-11, F-18 and I-125 small molecule radioligands for detecting oxytocin receptors” (Bioorg Med Chem, 2012):
Activity calls are given as the source filed them. No cut-off for these calls is given here.

Experiments:
[1] = Chemical stability of the compound in 10 % ethanol assessed as remaining radioactivity; type: physicochemical
[2] = test system: Thyroid gland; assay: Drug uptake in iv dosed Sprague-Dawley rat thyroid assessed as per organ after 15 mins; type: ADME, organism-based; details: in vivo, 0.25 h
Summary of the method: (§1)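 Female Sprague–Dawley rats (180–200 g), fed ad libitum, were anesthetised with im ketamine/xylazine. Radioligand was given iv via tail vein in 0.1–0.2 ml 10% ethanol/saline. Animals were killed at 15, 30, 60 or 120 min and the thyroid was counted by gamma counter with dose standards. Counts were decay-corrected and given as percent injected dose per organ; n = 4, or 3 where noted.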

[3] = test system: Thyroid gland; assay: Drug uptake in iv dosed Sprague-Dawley rat thyroid assessed as per organ after 30 mins; type: ADME, organism-based; details: in vivo, 0.5 h; summary of the method: as §1
[4] = test system: Thyroid gland; assay: Drug uptake in iv dosed Sprague-Dawley rat thyroid assessed as per organ after 60 mins; type: ADME, organism-based; details: in vivo, 1 h; summary of the method: as §1
[5] = test system: Thyroid gland; assay: Drug uptake in iv dosed Sprague-Dawley rat thyroid assessed as per organ after 120 mins; type: ADME, organism-based; details: in vivo, 2 h; summary of the method: as §1
[6] = molecular target: Vasopressin V1a receptor (Microtus ochrogaster, UniProt Q9WTV9); assay: Displacement of [125I]-LVA from prairie vole vasopressin V1A receptor after 72 hrs
Vasopressin V1a receptor (Microtus ochrogaster, UniProt Q9WTV9), sequence (Q9WTV9 whole entry): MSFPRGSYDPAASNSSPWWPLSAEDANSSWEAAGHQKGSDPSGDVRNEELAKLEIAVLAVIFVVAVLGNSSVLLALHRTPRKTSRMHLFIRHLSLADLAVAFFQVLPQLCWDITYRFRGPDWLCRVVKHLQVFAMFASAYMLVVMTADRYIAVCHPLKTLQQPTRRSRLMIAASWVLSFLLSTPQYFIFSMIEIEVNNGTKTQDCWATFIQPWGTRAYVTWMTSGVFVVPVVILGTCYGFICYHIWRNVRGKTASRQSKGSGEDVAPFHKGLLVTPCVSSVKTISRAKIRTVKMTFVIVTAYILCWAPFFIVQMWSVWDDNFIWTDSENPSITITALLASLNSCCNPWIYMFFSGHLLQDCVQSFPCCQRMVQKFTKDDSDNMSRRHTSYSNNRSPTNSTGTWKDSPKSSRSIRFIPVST
Summary of the method: (§2)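 Prairie vole brain cryosections (20 μm, PFC through NAcc and VP) were thawed, dipped in 0.1% paraformaldehyde in PBS pH 7.4 and rinsed in 50 mM Tris pH 7.4. They were incubated 1 h with 50 pM 125I-LVA plus competitor at 0 or 10−10 to 10−5 M, then washed in Tris/2% MgCl2 pH 7.4. Film exposure was 72 h against 125I standards. Ki came from competition curves; sections from six animals.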

[7] = molecular target: T1, Oxytocin receptor (Homo sapiens, UniProt P30559); assay: Displacement of [3H]oxytocin from human oxytocin receptor after […] by liquid scintillation counting
T1 sequence (P30559 whole entry): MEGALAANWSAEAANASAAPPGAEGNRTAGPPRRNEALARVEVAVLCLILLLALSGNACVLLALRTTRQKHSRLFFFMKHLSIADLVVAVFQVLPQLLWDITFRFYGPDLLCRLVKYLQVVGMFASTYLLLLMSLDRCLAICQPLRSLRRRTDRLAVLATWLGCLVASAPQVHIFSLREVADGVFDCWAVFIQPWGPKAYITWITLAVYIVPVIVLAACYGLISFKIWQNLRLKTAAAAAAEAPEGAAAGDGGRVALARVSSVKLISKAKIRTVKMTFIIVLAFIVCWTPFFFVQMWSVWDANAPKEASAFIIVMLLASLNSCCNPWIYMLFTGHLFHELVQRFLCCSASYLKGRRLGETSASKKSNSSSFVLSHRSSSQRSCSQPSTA

[8] = molecular target: Vasopressin V1a receptor (Homo sapiens, UniProt P37288); assay: Displacement of [3H]-AVP from human V1A receptor after […] by liquid scintillation counting
Vasopressin V1a receptor (Homo sapiens, UniProt P37288), sequence (P37288 whole entry): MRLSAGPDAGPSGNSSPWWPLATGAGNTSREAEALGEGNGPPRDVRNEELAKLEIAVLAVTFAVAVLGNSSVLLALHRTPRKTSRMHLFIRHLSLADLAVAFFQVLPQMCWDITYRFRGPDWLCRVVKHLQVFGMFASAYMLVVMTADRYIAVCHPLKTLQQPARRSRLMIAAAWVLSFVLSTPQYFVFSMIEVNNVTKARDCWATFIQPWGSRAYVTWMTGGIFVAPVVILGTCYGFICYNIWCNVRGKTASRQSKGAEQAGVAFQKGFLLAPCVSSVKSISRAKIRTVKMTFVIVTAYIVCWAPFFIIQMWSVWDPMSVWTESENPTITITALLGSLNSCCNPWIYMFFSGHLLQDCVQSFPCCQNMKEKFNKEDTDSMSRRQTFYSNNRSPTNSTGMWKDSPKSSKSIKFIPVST

[9] = molecular target: Vasopressin V2 receptor (Homo sapiens, UniProt P30518); assay: Displacement of [3H]-AVP from human vasopressin V2 receptor after […] by liquid scintillation counting
Vasopressin V2 receptor, sequence (P30518 whole entry): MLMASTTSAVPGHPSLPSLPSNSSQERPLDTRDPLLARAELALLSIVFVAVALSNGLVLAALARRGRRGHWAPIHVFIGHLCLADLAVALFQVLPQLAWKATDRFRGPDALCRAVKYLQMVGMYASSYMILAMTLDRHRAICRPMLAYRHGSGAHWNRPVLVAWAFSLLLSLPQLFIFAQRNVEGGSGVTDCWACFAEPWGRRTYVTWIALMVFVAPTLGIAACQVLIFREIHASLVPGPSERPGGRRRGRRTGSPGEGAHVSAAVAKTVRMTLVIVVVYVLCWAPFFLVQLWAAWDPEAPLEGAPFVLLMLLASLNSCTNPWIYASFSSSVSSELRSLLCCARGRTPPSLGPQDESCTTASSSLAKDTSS

[10] = Octanol-water partition coefficient, log P of the compound at 5 to 10 uCi at pH 7.4 after 3 mins; type: physicochemical
Summary of the method: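 About 5–10 μCi radioligand was shaken 3 min in 5 ml 0.1 M sodium phosphate pH 7.4 and 10 ml octanol. 2 ml octanol aliquots were re-partitioned against 2 ml fresh buffer by vortexing 7 min, then centrifuged at 20,000×g for 5 min. 0.5 ml of each layer was gamma-counted, and average counts gave logP7.4.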

[11] = test system: Brain; assay: Drug uptake in Sprague-Dawley rat brain at 277 uCi, iv after 45 mins by PET imaging; type: ADME, organism-based; details: in vivo, 0.75 h
Summary of the method: (§3)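 Female Sprague–Dawley rats got estradiol benzoate 10–12 μg sc in sesame oil daily for 3 days to up-regulate OTR. They were anesthetised with ketamine/xylazine 100/10 mg/kg ip, and 200–300 μCi radioligand was injected via tail vein catheter. MicroPET brain scans began at injection (90 min 18F, 45 min 11C) after a 7 min Co-57 transmission scan. Frames were summed and whole-brain time-activity curves plotted.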

[12] = molecular target: T2, Vasopressin V1b receptor (Homo sapiens, UniProt P47901); assay: Displacement of [3H]-AVP from human V1b receptor after […] by liquid scintillation counting
T2 sequence (P47901 whole entry): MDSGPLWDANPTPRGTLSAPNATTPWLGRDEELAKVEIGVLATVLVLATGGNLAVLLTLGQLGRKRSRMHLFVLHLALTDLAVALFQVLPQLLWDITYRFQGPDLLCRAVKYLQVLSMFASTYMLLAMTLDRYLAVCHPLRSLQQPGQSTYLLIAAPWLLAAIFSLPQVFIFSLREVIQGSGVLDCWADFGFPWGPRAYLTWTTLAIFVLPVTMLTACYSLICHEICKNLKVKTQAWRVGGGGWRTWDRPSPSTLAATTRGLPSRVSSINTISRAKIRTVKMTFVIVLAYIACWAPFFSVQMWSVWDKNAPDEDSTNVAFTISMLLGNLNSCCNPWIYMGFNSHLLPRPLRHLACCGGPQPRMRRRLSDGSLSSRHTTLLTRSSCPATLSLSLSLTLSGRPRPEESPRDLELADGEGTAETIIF

[13] = molecular target: Vasopressin V1a receptor (Microtus ochrogaster) (UniProt Q9WTV9); assay: Binding affinity to prairie vole ventral pallidum vasopressin V1A receptor by autoradiography; details: tested as the 125I-labelled form; summary of the method: as §2
Vasopressin V1a receptor (Microtus ochrogaster), sequence (Q9WTV9 whole entry, looked up): as the sequence (Q9WTV9 whole entry) above

[14] = test system: Brain; assay: Drug uptake in Sprague-Dawley rat brain at 295 uCi. iv after 5 mins by PET imaging; type: ADME, organism-based; details: in vivo; summary of the method: as §3

SMILES	Ki [6] [nM]	Ki [7] [nM]	Ki [8] [nM]	Ki [9] [nM]	logD at 0.05 h [10]	other results
CS(=O)(=O)N1CCC(Oc2ccc(CC(=O)N3CCC(N4C(=O)CCc5ccccc54)CC3)c(OC/C=C\[125I])c2)CC1						Stability [1]: 15%; Drug uptake [2]: 0.05 %ID; Drug uptake [3]: 0.2 %ID; Drug uptake [4]: 0.32 %ID; Drug uptake [5]: 0.67 %ID
CS(=O)(=O)N1CCC(Oc2ccc(CC(=O)N3CCC(N4C(=O)CCc5ccccc54)CC3)c(OC/C=C/I)c2)CC1	1.7	10	790	1400	2.36	
COc1cc(OC2CCN(S(C)(=O)=O)CC2)ccc1CC(=O)N1CCC(N2C(=O)CCc3ccccc32)CC1	78	28	4800	3700	2.25	
CS(=O)(=O)N1CCC(Oc2ccc(CC(=O)N3CCC(N4C(=O)CCc5ccccc54)CC3)c(OCCF)c2)CC1	9.4	16	8700	1800	2.02	
CS(=O)(=O)N1CCC(Oc2ccc(CC(=O)N3CCC(N4C(=O)CCc5ccccc54)CC3)c(O[11CH3])c2)CC1						Drug uptake [11]: Not Active
CS(=O)(=O)N1CCC(Oc2ccc(CC(=O)N3CCC(N4C(=O)CCc5ccccc54)CC3)c(OC/C=C/[125I])c2)CC1						Stability [1]: 15%; Drug uptake [2]: 0.19 %ID; Drug uptake [3]: 0.53 %ID; Drug uptake [4]: 0.81 %ID; Drug uptake [5]: 1.05 %ID
CS(=O)(=O)N1CCC(Oc2ccc(CC(=O)N3CCC(N4C(=O)CCc5ccccc54)CC3)c(OC/C=C\I)c2)CC1	16	5.7	530	580	2.18	Ki [12]: 9600 nM; Activity [13]: Active
CS(=O)(=O)N1CCC(Oc2ccc(CC(=O)N3CCC(N4C(=O)CCc5ccccc54)CC3)c(OCC[18F])c2)CC1						Drug uptake [14]: Active
CS(=O)(=O)N1CCC(Oc2ccc(CC(=O)N3CCC(N4C(=O)CCc5ccccc54)CC3)c(O)c2)CC1		78				
